Our source for the IC50 values is ChEMBL document CHEMBL1806456, “Chemistry of ecteinascidins. Part 3: preparation of 2'-N-acyl derivatives of ecteinascidin 770 and evaluation of cytotoxicity” (Bioorg Med Chem, 2011).

As usually defined, the IC50 is the midpoint of a concentration-inhibition curve. Lower therefore signals greater potency.

Type in all cases: functional, cell-based
One experiment has as its system HCT-116. Kind of experiment: Cytotoxicity against human HCT116 cells after 4 days by MTT assay. The settings on record: HCT-116, 96 h. Put shortly: (§1)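 Cells seeded as single-cell suspension, 2 × 10³ cells/well, onto serially diluted compounds in microplates; cultured 4 d. Viable cells counted with a cell counting kit. IC50 taken as concentration giving 50% growth inhibition relative to untreated control.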

The test system of a further experiment is QG-56. The experiment in a line: Cytotoxicity against human QG56 cells after 4 days by MTT assay. The settings on record: QG-56, 96 h. Put shortly:
as §1
On the technique in general: Formazan colour is commonly taken as a measure of viable cells.

The next experiment deals with DU-145. The experiment in a line: Cytotoxicity against human DU145 cells after 4 days by MTT assay. The settings on record: DU-145, 96 h. The procedure, abridged:
as §1

Structures are written as SMILES.

As to `C=CCOc1cc2c(cc1OC)[C@@]1(CS[C@@H]3c4c(OC(C)=O)c(C)c5c(c4[C@@H](COC1=O)N1[C@@H]3[C@H]3c4c(cc(C)c(OC)c4OCC=C)C[C@@H]([C@@H]1C#N)N3C)OCO5)N(C(=O)c1cccnc1)CC2`, the IC50 was 390 nM in the experiment on HCT-116, more than 1000 nM in the experiment on QG-56 and 680 nM with DU-145.

Consider `C=CCOc1cc2c(cc1OC)[C@@]1(CS[C@@H]3c4c(OC(C)=O)c(C)c5c(c4[C@@H](COC1=O)N1[C@@H]3[C@H]3c4c(cc(C)c(OC)c4OCC=C)C[C@@H]([C@@H]1C#N)N3C)OCO5)NCC2`, for which the values for the IC50 in the experiment on HCT-116, in the experiment on QG-56 and with DU-145 were 54 nM, 160 nM and 100 nM, respectively.

Take `C=CCOc1cc2c(cc1OC)[C@@]1(CS[C@@H]3c4c(OC(C)=O)c(C)c5c(c4[C@@H](COC1=O)N1[C@@H]3[C@H]3c4c(cc(C)c(OC)c4OCC=C)C[C@@H]([C@@H]1C#N)N3C)OCO5)N(C(=O)c1ccnc3ccccc13)CC2`: the IC50 in the experiment with HCT-116 was 310 nM; in the experiment on QG-56 it was 420 nM; in the experiment with DU-145, 420 nM.

Take `COc1cc2c(cc1O)CCN(C(=O)c1ccncc1)[C@]21CS[C@@H]2c3c(OC(C)=O)c(C)c4c(c3[C@@H](COC1=O)N1[C@@H]2[C@H]2c3c(cc(C)c(OC)c3O)C[C@@H]([C@@H]1C#N)N2C)OCO4`: the IC50 in the experiment on HCT-116 amounted to 0.045 nM; in the experiment with QG-56, 0.2 nM; in the experiment with DU-145 it was 0.3 nM.
